# From ChEMBL document CHEMBL5214977, “Discovery and Optimization of Quinoline Analogues as Novel Potent Antivirals against Enterovirus D68” (J Med Chem, 2022)
# pEC50: −log10 of the molar value.
# Experiments:
# [1] = system: RD; assay: Cytotoxicity against human RD cells assessed as inhibition of cell viability by measuring ATP level incubated for 72 hrs by cell titer-glo luminescent cell viability assay; type: functional
# In short: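 Uninfected RD cells seeded at 1.5 × 10^4/well and grown 24 h, then exposed to compound in 3-fold dilutions (0.01–200 μM), with DMSO as cell control. ATP read by CellTiter-Glo luminescence after 72 h; CC50 is the 50% cytotoxic concentration.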
# [2] = system: enterovirus D68; assay: Antiviral activity against Enterovirus-D68 STL-2014-12 infected in human RD cells assessed as reduction in virus induced cytopathic effect by measuring ATP level incubated for 72 hrs by cell titer-glo luminescent cell viability assay; type: functional, organism-based
# In short: (§1)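 RD cells seeded at 1.5 × 10^4/well and grown 24 h, then given 100 TCID50 virus plus compound in 3-fold dilutions (0.01–200 μM). DMSO control. Incubated 37 °C for 72 h; ATP read by CellTiter-Glo luminescence and normalized to uninfected and infected controls. EC50 is the concentration giving 50% CPE reduction. Strains: STL-2014-12, US/KY/14-18953, US/MO/14-18947, Fermon.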
# [3] = Selectivity index, ratio of CC50 for human RD cells to EC50 for Enterovirus-D68 STL-2014-12 infected in human RD cells to; type: toxicity, cell-based; details: for selectivity ratio: RD cells, read-out: Ratio CC50/EC50
# In short: (§2)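 EC50 came from a CPE reduction assay. RD cells (1.5 × 10^4 per well, grown 24 h) were infected with 100 TCID50 of the named strain and given 3-fold dilutions from 0.01 to 200 μM. After 72 h at 37 °C, ATP was read by CellTiter-Glo and normalized to infected and uninfected controls. CC50 came from uninfected cells under the same dilutions, 72 h and ATP readout. SI = CC50/EC50.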
# [4] = system: enterovirus D68; assay: Antiviral activity against Enterovirus-D68 fermon infected in human RD cells assessed as reduction in virus induced cytopathic effect by measuring ATP level incubated for 72 hrs by cell titer-glo luminescent cell viability assay; type: functional, organism-based; details: Enterovirus D; in short: as §1
# [5] = Selectivity index, ratio of CC50 for human RD cells to EC50 for Enterovirus-D68 US/MO/14-18947 infected in human RD cells; type: toxicity, cell-based; details: read-out: Ratio CC50/EC50; in short: as §2
# [6] = system: enterovirus D68; assay: Antiviral activity against Enterovirus-D68 US/MO/14-18947 infected in human RD cells assessed as reduction in virus induced cytopathic effect by measuring ATP level incubated for 72 hrs by cell titer-glo luminescent cell viability assay; type: functional, organism-based; details: Enterovirus D, US/MO/14-18947, RD; in short: as §1
# [7] = Selectivity index, ratio of CC50 for human RD cells to EC50 for Enterovirus-D68 US/KY/14-18953 infected in human RD cells; type: toxicity, cell-based; details: read-out: Ratio CC50/EC50; in short: as §2
# [8] = Selectivity index, ratio of CC50 for human RD cells to EC50 for Enterovirus-D68 fermon infected in human RD cells; type: toxicity, cell-based; details: read-out: Ratio CC50/EC50; in short: as §2
# [9] = system: enterovirus D68; assay: Antiviral activity against Enterovirus-D68 US/KY/14-18953 infected in human RD cells assessed as reduction in virus induced cytopathic effect by measuring ATP level incubated for 72 hrs by cell titer-glo luminescent cell viability assay; type: functional, organism-based; details: Enterovirus D, US/KY/14-18953, RD; in short: as §1
# [10] = Enterovirus D, STL-2014-12, RD, 72 h
smiles,measurement,setting,value
CCc1nc(-c2cnc3ccc(-c4ccc(O)cc4)cc3c2)no1,CC50,[1],> 2500 nM
same,pEC50,[2]; [10],6.72
same,selectivity ratio,[3],> 13
CCOC(=O)c1cnc2ccc(-c3ccc(C(C)C)cc3)cc2c1,CC50,[1],> 7400 nM
same,pEC50,[2]; [10],5.98
same,selectivity ratio,[3],> 2
CCOC(=O)c1cnc2ccc(-c3ccccc3N)cc2c1,CC50,[1],> 7400 nM
same,pEC50,[2]; [10],5.20
same,selectivity ratio,[3],> 1
CCOC(=O)c1cnc2ccc(-c3cccc(N)c3)cc2c1,CC50,[1],> 7400 nM
same,pEC50,[2]; [10],5.17
same,selectivity ratio,[3],> 1
CCCCc1ccc(-c2ccc3ncc(-c4noc(CC)n4)cc3c2)cc1,CC50,[1],> 7400 nM
same,pEC50,[2]; [10],6.74
same,selectivity ratio,[3],> 41
Cc1ccc(-c2ccc3ncc(-c4noc(C(F)(F)F)n4)cc3c2)cc1,CC50,[1],> 22200 nM
same,pEC50,[2]; [10],6.35
same,selectivity ratio,[3],> 49
CCc1ccc(-c2ccc3ncc(-c4noc(C)n4)cc3c2)cc1,CC50,[1],> 7400 nM
same,pEC50,[2]; [10],6.33
same,selectivity ratio,[3],> 16
CC(C)c1nc(-c2cnc3ccc(-c4ccc(N)cc4)cc3c2)no1,CC50,[1],> 800 nM
same,pEC50,[2]; [10],6.40
same,selectivity ratio,[3],> 2
CN(C)c1ccc(-c2ccc3ncc(-c4noc(C(F)(F)F)n4)cc3c2)cc1,CC50,[1],> 22200 nM
same,pEC50,[2]; [10],5.87
same,selectivity ratio,[3],> 16
Cl.Nc1ccc(-c2ccc3ncc(-c4noc(C(F)(F)F)n4)cc3c2)cc1,pEC50,[4],7.05
same,selectivity ratio,[5],> 123
same,pEC50,[6],7.05
same,selectivity ratio,[7],> 123
same,pEC50,[2]; rd,7.00
same,selectivity ratio,[8],> 123
same,pEC50,[9],7.05
same,Ratio CC50/EC50,[3],> 111
COc1ccc(-c2ccc3ncc(-c4noc(C)n4)cc3c2)cc1,CC50,[1],> 66700 nM
same,pEC50,[2]; [10],6.29
same,selectivity ratio,[3],> 131
CCc1nc(-c2cnc3ccc(-c4ccc(F)cc4)cc3c2)no1,CC50,[1],> 7400 nM
same,pEC50,[2]; [10],6.48
same,selectivity ratio,[3],> 22
CCCCc1ccc(-c2ccc3ncc(-c4noc(C)n4)cc3c2)cc1,CC50,[1],> 2500 nM
same,pEC50,[2]; [10],6.23
same,selectivity ratio,[3],> 4
CCc1nc(-c2cnc3ccc(-c4ccc(N5CCOCC5)cc4)cc3c2)no1,CC50,[1],> 200000 nM
same,pEC50,[2]; [10],4.93
same,selectivity ratio,[3],> 17
CCCc1ccc(-c2ccc3ncc(-c4noc(CC)n4)cc3c2)cc1,CC50,[1],> 7400 nM
same,pEC50,[2]; [10],6.28
same,selectivity ratio,[3],> 14
CCOC(=O)c1cnc2ccc(-c3ccc(N)cc3)cc2c1,CC50,[1],> 7400 nM
same,pEC50,[2]; [10],6.33
same,selectivity ratio,[3],> 16
Cc1nc(-c2cnc3ccc(-c4ccccc4)cc3c2)no1,CC50,[1],> 2500 nM
same,pEC50,[2]; [10],6.66
same,selectivity ratio,[3],> 11
CCCCc1ccc(-c2ccc3ncc(C(=O)OCC)cc3c2)cc1,CC50,[1],> 7400 nM
same,pEC50,[2]; [10],6.07
same,selectivity ratio,[3],> 9
CC(C)c1ccc(-c2ccc3ncc(-c4noc(C(F)(F)F)n4)cc3c2)cc1,CC50,[1],> 200000 nM
same,pEC50,[2]; [10],5.29
same,selectivity ratio,[3],> 39
CC(C)(C)c1nc(-c2cnc3ccc(-c4ccc(N)cc4)cc3c2)no1,CC50,[1],> 7400 nM
same,pEC50,[2]; [10],5.37
same,selectivity ratio,[3],> 2
Fc1ccc(-c2ccc3ncc(-c4noc(C(F)(F)F)n4)cc3c2)cc1,CC50,[1],> 7400 nM
same,pEC50,[2]; [10],5.91
same,selectivity ratio,[3],> 6
FC(F)(F)c1nc(-c2cnc3ccc(-c4ccccc4)cc3c2)no1,CC50,[1],> 22200 nM
same,pEC50,[2]; [10],6.12
same,selectivity ratio,[3],> 30
CCc1nc(-c2cnc3ccc(-c4ccc(C)cc4)cc3c2)no1,CC50,[1],> 7400 nM
same,pEC50,[2]; [10],6.21
same,selectivity ratio,[3],> 12
Cc1ccc(-c2ccc3ncc(-c4noc(C)n4)cc3c2)cc1,CC50,[1],> 7400 nM
same,pEC50,[2]; [10],6.24
same,selectivity ratio,[3],> 13
